EPA's CvTdb concentration-time database

Key:
Hamster [1] = experiment: concentration in plasma after dosing; details: dosed: 2,4-Dichlorophenoxyacetic acid, 40 mg/kg, oral, Male, Syrian Golden
Summary of the method: (§1)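 Sampling and analytical methods are those of each source and frequently went unreported. The concentration-versus-time and amount-versus-time points were compiled from published in vivo toxicokinetic studies and two structured collections. Most were digitised from plot screenshots with WebPlotDigitizer, with others copied from tables, in the reported units.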

Hamster [2] = experiment: concentration in plasma after dosing; details: dosed: 2,4-Dichlorophenoxyacetic acid, 8.0 mg/kg, iv, Male, Syrian Golden
Summary of the method: as §1

Hamster [3] = experiment: concentration in plasma after dosing; details: dosed: 2,4-Dichlorophenoxyacetic acid, 8.0 mg/kg, iv, Male, Syrian Golden; remark: listed apart in the source
Summary of the method: as §1

Mouse [4] = experiment: concentration in plasma after dosing; details: 0.25 h; dosed: 2-Hydroxy-4-methoxybenzophenone; 250 mg/kg; oral; Male; B6C3F1
Mouse [5] = experiment: concentration in plasma after dosing; details: 3 h; dosed: 2-Hydroxy-4-methoxybenzophenone; 250 mg/kg; oral; Female; B6C3F1
Rat [6] = experiment: concentration in plasma after dosing; details: dosed: 2-Hydroxy-4-methoxybenzophenone, 250 mg/kg, oral, Female, F344
Rat [7] = experiment: concentration in plasma after dosing; details: dosed: 2-Hydroxy-4-methoxybenzophenone, 500 mg/kg, oral, Male, F344
Mouse [8] = experiment: concentration in plasma after dosing; details: 2 h; dosed: 2-Hydroxy-4-methoxybenzophenone; 500 mg/kg; oral; Female; B6C3F1
Mouse [9] = experiment: concentration in plasma after dosing; details: 10 min; dosed: 2-Hydroxy-4-methoxybenzophenone; 250 mg/kg; oral; Male; B6C3F1
Mouse [10] = experiment: concentration in plasma after dosing; details: 0.25 h; dosed: 2-Hydroxy-4-methoxybenzophenone; 250 mg/kg; oral; Female; B6C3F1
Rat [11] = experiment: concentration in plasma after dosing; details: dosed: Methyleugenol, 37 mg/kg, iv, Male, F344
Rat [12] = experiment: concentration in liver after dosing; details: 192 h; dosed: Perfluorohexane-1-sulphonic acid – potassium salt; 16 mg/kg; oral; Female; F344
Rat [13] = experiment: concentration in liver after dosing; details: dosed: Perfluorohexane-1-sulphonic acid – potassium salt, 16 mg/kg, oral
Rat [14] = experiment: concentration in kidney after dosing; details: 6 h; dosed: Perfluorohexane-1-sulphonic acid – potassium salt; 16 mg/kg; oral; Female; Harlan Sprague Dawley
Rat [15] = experiment: concentration in kidney after dosing; details: 12 h; dosed: Perfluorohexane-1-sulphonic acid – potassium salt; 16 mg/kg; oral; Female; F344
Rat [16] = experiment: concentration in plasma after dosing; details: dosed: Perfluorohexane-1-sulphonic acid – potassium salt, 4 mg/kg, oral, Male, F344
Rat [17] = experiment: concentration in plasma after dosing; details: 3 h; dosed: Primidone; 80 mg/kg; oral; Male; F344
Rat [18] = experiment: concentration in plasma after dosing; details: 0.25 h; dosed: Primidone; 30 mg/kg; oral; Male; F344
Rat [19] = experiment: concentration in plasma after dosing; details: 0.5 h; dosed: Primidone; 130 mg/kg; oral; Male; Harlan Sprague Dawley
Rat [20] = experiment: concentration in plasma after dosing; details: 50 min; dosed: Pyridine; 10 mg/kg; iv; Male; F344
Rat [21] = experiment: concentration in plasma after dosing; details: 20 min; dosed: Pyridine; 10 mg/kg; oral; Female; Harlan Sprague-Dawley
Rat [22] = experiment: concentration in brain after dosing; details: 3 h; dosed: alpha-Thujone; 25 mg/kg; oral; Female; Harlan Sprague Dawley
Rat [23] = experiment: concentration in plasma after dosing; details: 2.5 h; dosed: 76231-76-0; 3.0 mg/kg; iv; Female; F344
Rat [24] = experiment: concentration in plasma after dosing; details: 5 min; dosed: alpha-Thujone; 25 mg/kg; oral; Male; Harlan Sprague Dawley
Rat [25] = experiment: concentration in brain after dosing; details: 5 min; dosed: alpha-Thujone; 50 mg/kg; oral; Female; Harlan Sprague Dawley
Rat [26] = experiment: concentration in brain after dosing; details: 0.5 h; dosed: alpha-Thujone; 25 mg/kg; oral; Female; Harlan Sprague Dawley
Rat [27] = experiment: concentration in brain after dosing; details: 1.5 h; dosed: alpha-Thujone; 25 mg/kg; oral; Male; Harlan Sprague Dawley
human = experiment: concentration in blood after dosing; negative times count back from the end of exposure; details: dosed: trichloroethylene, 100 ppm, inhalation, duration: 6 hr, female
Summary of the method: as §1

For `O=C(O)COc1ccc(Cl)cc1Cl` [2,4-Dichlorophenoxyacetic acid], the concentration in plasma (Hamster [1]; 5 min) was 102000 ng/mL, the concentration in plasma (Hamster [1]; 0.25 h) was 70500 ng/mL and the concentration in plasma (Hamster [1]; 0.5 h) was 36800 ng/mL. The concentration in plasma (Hamster [1]; 1 h) was 80100 ng/mL, the concentration in plasma (Hamster [1]; 1.5 h) was 14000 ng/mL and the concentration in plasma (Hamster [1]; 2 h) was 20500 ng/mL. For the same compound, the concentration in plasma (Hamster [1]; 4 h) was 2580 ng/mL, the concentration in plasma (Hamster [2]; 10 min) was 30200 ng/mL and the concentration in plasma (Hamster [2]; 0.5 h) was 10700 ng/mL. It also gave a concentration in plasma (Hamster [2]; 1 h) of 1700 ng/mL, a concentration in plasma (Hamster [3]; 2.5 min) of 127000 ng/mL and a concentration in plasma (Hamster [3]; 5 min) of 68500 ng/mL. The concentration in plasma (Hamster [3]; 10 min) was 43200 ng/mL, the concentration in plasma (Hamster [3]; 20 min) was 15900 ng/mL and the concentration in plasma (Hamster [3]; 40 min) was 2690 ng/mL. It also gave a concentration in plasma (Hamster [3]; 1.5 h) of 327 ng/mL and a concentration in plasma (Hamster [3]; 2 h) of 159 ng/mL.

`O=C(c1ccccc1)c1ccc(O)cc1O` [2,4-Dihydroxybenzophenone] gave a concentration in plasma (Mouse [4]) of 1490 ng/mL, a concentration in plasma (Mouse [5]) of 162 ng/mL and a concentration in plasma (Rat [6]; 0.25 h) of 359 ng/mL. The concentration in plasma (Rat [6]; 4 h) was 135 ng/mL, the concentration in plasma (Rat [7]; 10 min) was 55.1 ng/mL and the concentration in plasma (Rat [7]; 10 h) was 203 ng/mL. It also gave a concentration in plasma (Mouse [8]) of 135 ng/mL, a concentration in plasma (Mouse [9]) of 392 ng/mL and a concentration in plasma (Mouse [10]) of 437 ng/mL.

`C=CCc1ccc(OC)c(OC)c1` [Methyleugenol] showed a concentration in plasma (Rat [11]; 2 min) of 59100 ng/mL and a concentration in plasma (Rat [11]; 6 h) of 114 ng/mL.

`O=S(=O)([O-])C(F)(F)C(F)(F)C(F)(F)C(F)(F)C(F)(F)C(F)(F)F.[K+]` [Perfluorohexane-1-sulphonic acid – potassium salt] showed a concentration in liver (Rat [12]) of 38200 ng/g, a concentration in liver (Rat [13]; 3 h, Female, F344) of 67800 ng/g and a concentration in liver (Rat [13]; 3 h, Female, Harlan Sprague Dawley) of 49500 ng/g. For the same compound, the concentration in liver (Rat [13]; 6 h, Female, F344) was 62400 ng/g, the concentration in liver (Rat [13]; 6 h, Female, Harlan Sprague Dawley) was 49000 ng/g and the concentration in liver (Rat [13]; 12 h, Female, F344) was 68600 ng/g. The concentration in liver (Rat [13]; 12 h, Female, Harlan Sprague Dawley) was 33300 ng/g, the concentration in liver (Rat [13]; 24 h, Female, F344) was 58000 ng/g and the concentration in liver (Rat [13]; 24 h, Female, Harlan Sprague Dawley) was 26100 ng/g. For the same compound, the concentration in liver (Rat [13]; 48 h, Female, Harlan Sprague Dawley) was 14000 ng/g, the concentration in liver (Rat [13]; 96 h, Female, Harlan Sprague Dawley) was 6030 ng/g and the concentration in liver (Rat [13]; 192 h, Female, F344) was 47000 ng/g. For the same compound, the concentration in liver (Rat [13]; 192 h, Female, Harlan Sprague Dawley) was 1460 ng/g, the concentration in liver (Rat [13]; 528 h, Female, F344) was 27600 ng/g and the concentration in liver (Rat [13]; 1200 h, Male, Harlan Sprague Dawley) was 14800 ng/g. The concentration in kidney (Rat [14]) was 36500 ng/g, the concentration in kidney (Rat [15]) was 37000 ng/g and the concentration in plasma (Rat [16]; 6 h) was 28700 ng/mL. It also gave a concentration in plasma (Rat [16]; 192 h) of 19100 ng/mL.

For `CCC1(c2ccccc2)C(=O)NCNC1=O` [Primidone], the concentration in plasma (Rat [17]) was 37200 ng/mL, the concentration in plasma (Rat [18]) was 8900 ng/mL and the concentration in plasma (Rat [19]) was 47000 ng/mL.

In the case of `c1ccncc1` [Pyridine], the concentration in plasma (Rat [20]) is reported as 4150 ng/mL and the concentration in plasma (Rat [21]) is reported as 2070 ng/mL.

In the case of `CC(C)[C@]12CC(=O)[C@H](C)[C@H]1C2` [alpha-Thujone], the concentration in brain (Rat [22]) is reported as 556 ng/g, the concentration in plasma (Rat [23]) is reported as 2.88 ng/mL and the concentration in plasma (Rat [24]) is reported as 247 ng/mL. It also gave a concentration in brain (Rat [25]) of 3080 ng/g, a concentration in brain (Rat [26]) of 987 ng/g and a concentration in brain (Rat [27]) of 234 ng/g.

With `OCC(Cl)(Cl)Cl` [trichloroethanol] the concentration in blood (human; 0 h) was 4610 ng/mL, the concentration in blood (human; 18 h) was 4180 ng/mL and the concentration in blood (human; 24 h) was 8180 ng/mL. The concentration in blood (human; 42 h) was 6260 ng/mL, the concentration in blood (human; 48 h) was 11800 ng/mL and the concentration in blood (human; 66 h) was 6560 ng/mL. It also gave a concentration in blood (human; 72 h) of 13100 ng/mL, a concentration in blood (human; 90 h) of 5590 ng/mL and a concentration in blood (human; 96 h) of 9980 ng/mL. It also gave a concentration in blood (human; 160 h) of 1570 ng/mL and a concentration in blood (human; -6 h, during exposure) of 212 ng/mL.
